High-throughput results (PubChem BioAssay)
ABHD5 PLIN5 PPI: blocks binding of human ABHD5 to perilipin-5; Split G. princeps luciferase complementation, luminescence, 4 h; inhibition, % at 4 µM; 0.78% of 360,000 active; AID 602281;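 active means inhibition above the mean inhibition across every tested compound plus 3 SD, cut at about 22% in these data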
Rin1 Abl inh: blocks binding of human Rin1 to Abl | inhibition, % at 7.35 µM | AID 588664 | 0.4% of 360,000 active | TR-FRET Rin1/Abl binding, biochemical; in the data active means inhibition above about 5%, passing the limit was not always enough
Arr AP2 block: human beta-arrestin and AP2 interaction inhibition | 0.31% of 340,000 active | FITC-arrestin peptide / GST-AP2 beads, flow cytometry; AP2 beta2 appendage carries R879A mutation | AID 504490 | inhibition, % at 10 µM;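 active means inhibition above a set limit, near 3 SD of compounds lacking own fluorescence, cut at about 54% in these data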
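Assay system: GST-AP2 R879A bound to glutathione beads, E. coli-expressed; Medium: PBS with 0.05% Tween 20 and 0.1% BSA; Also added: fluorescein-tagged arrestin peptide at 50 nM final; Timing: 12 min plus 1 h, RT; Measured by: flow cytometry, FL1 (488/535 nm); Evaluation: percent drop in bead-associated FITC signal.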
Beta2AR agonist: human beta-2 adrenergic receptor agonism by FAP; P07550; Am2.2-beta2AR cells, FAP receptor internalization, flow cytometry; response, % (concentration not given with the values); 0.43% of 340,000 active; AID 504454;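 active means response above a set limit, near 3 SD of response in nonfluorescent compounds, cut at about 42% in these data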
Target sequence (P07550 whole entry, looked up): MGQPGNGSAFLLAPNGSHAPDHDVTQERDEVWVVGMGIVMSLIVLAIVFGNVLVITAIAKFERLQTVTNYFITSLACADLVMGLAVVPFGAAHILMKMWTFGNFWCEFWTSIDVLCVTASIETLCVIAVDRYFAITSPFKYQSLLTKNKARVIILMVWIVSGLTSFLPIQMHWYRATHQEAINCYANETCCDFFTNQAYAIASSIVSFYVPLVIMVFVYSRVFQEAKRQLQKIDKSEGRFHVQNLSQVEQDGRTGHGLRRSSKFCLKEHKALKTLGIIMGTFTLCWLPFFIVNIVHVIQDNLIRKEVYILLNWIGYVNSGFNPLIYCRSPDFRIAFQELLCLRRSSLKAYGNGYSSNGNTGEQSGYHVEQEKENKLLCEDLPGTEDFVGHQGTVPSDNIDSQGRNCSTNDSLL
UHRF1 binding: UHRF1 methyl-DNA binding inhibition; Q96T88; UHRF1 binding to methylated oligo, TR-FRET; 0.75% of 370,000 active; AID 687016; inhibition, % at 4.4 µM; in the data active means inhibition above about 21%;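 further: UHRF1 SRA domain binding a hemimethylated CpG hairpin DNA probe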
MBD2 DNA inh: blocks human MBD2 binding to methylated DNA | inhibition, % at 4.4 µM | 0.31% of 370,000 active | TR-FRET, MBD2 binding to methylated oligonucleotide; in the data active means inhibition above about 13%
Large screens that a line does not name were inactive. Most compounds without a hit are left out; they make up all but 2.5% or so of the library.

O=C(O)CC1c2ccccc2CCN1S(=O)(=O)c1ccccc1 (centres undefined)	none
CC(C)(C)[C@H]1C=C(C(=O)NC2CC2)O[C@@H](OCc2ccc(CO)cc2)C1	none
O=C1c2ccccc2C(=O)N1c1nccs1	none
CN(C)CCCN(C(=O)c1ccco1)c1nc(-c2ccc(Cl)cc2)cs1	UHRF1 binding 81
Cc1ccc2cc(CN(C)S(C)(=O)=O)c(=O)[nH]c2c1	UHRF1 binding 35
O=C(OCC(=O)N1CCc2ccccc21)c1ccccc1	none
COC(=O)[C@]12C[C@H](CC(=O)NCC3CCCCC3)C(=O)N(Cc3ccco3)C1=C[C@H](COCc1ccccc1)O[C@@H]2C	none (no result: ABHD5 PLIN5 PPI, Rin1 Abl inh, Arr AP2 block, Beta2AR agonist)
Cc1cc(C(=O)Nc2c(F)cc(F)cc2Br)c(C)o1	ABHD5 PLIN5 PPI 23
N#C/C(=C/c1cn(-c2ccccc2)nc1-c1cccc(S(=O)(=O)N2CCCC2)c1)C(=O)NCc1ccco1	none
COCCNC(=O)C1CCCN(C(=O)c2cc(C(C)(C)C)nn2C)CC1 (centres undefined)	UHRF1 binding 25 (no result: Arr AP2 block, Beta2AR agonist)
COc1ccccc1-n1c(SCC(=O)NC(C)(C)C)nc(O)c(Cc2ccccc2)c1=O	UHRF1 binding 22
CN(C)c1ccc(NC2=C(Cl)C(=O)c3ccccc3C2=O)cc1	none
Cc1cc(S(=O)(=O)N2CCCC(N(C)CCc3ccccn3)C2)c(C)cc1Cl (centres undefined)	UHRF1 binding 23
O=C(Nc1ccc(OC(F)F)cc1)c1ncc(Cl)c(Cl)c1Cl	UHRF1 binding 24
COC(=O)c1cccc(COC(=O)c2cccnc2SC)c1	UHRF1 binding 34
Cc1cc(=O)oc2c(N)nccc12	ABHD5 PLIN5 PPI 22 (no result: Arr AP2 block, Beta2AR agonist, UHRF1 binding, MBD2 DNA inh)
CC(O)c1nc2ccccc2n1CCCc1ccccc1 (centres undefined)	none
COc1ccc2cc(CN(Cc3ccco3)C(c3nnnn3C3CCCCC3)C(C)C)c(=O)[nH]c2c1 (centres undefined)	ABHD5 PLIN5 PPI 22
Cc1ccc(NC(=O)[C@@H]2CCCN2S(=O)(=O)c2cccc3cccnc23)c(C)c1	none (no result: ABHD5 PLIN5 PPI, Rin1 Abl inh, Arr AP2 block, Beta2AR agonist)
Cc1cc(C)cc(NC(=O)COC(=O)CC2CCCC2)c1	UHRF1 binding 32
O=C(OCn1ncc(Br)c(Br)c1=O)c1ccc(F)cc1	Beta2AR agonist 78 (no result: UHRF1 binding, MBD2 DNA inh)
Cc1c(NS(=O)(=O)c2cc3c(cc2Br)CCN3C(=O)C2CC2)c(=O)n(-c2ccccc2)n1C	none (no result: ABHD5 PLIN5 PPI, Rin1 Abl inh, Arr AP2 block, Beta2AR agonist)
O=C(NCCO)c1ccc(Cl)c(Cl)c1	none
CC(NC(=O)c1ccc(F)cc1)C1CC2CCC1C2 (centres undefined)	UHRF1 binding 88
COc1ccc(CNC(=O)CSc2nc3nc(C)cc(C)n3n2)cc1	none
COc1ccc(-c2cc3ccccc3oc2=O)cc1NC(=S)NC(=O)c1ccc2c(c1)OCCO2	Beta2AR agonist 42
Nc1ccc(-c2cc3ccccc3oc2=O)cc1	none
O=C(NC1CCCCN(Cc2cccc(C(F)(F)F)c2)C1=O)c1cccc(F)c1 (centres undefined)	none (no result: ABHD5 PLIN5 PPI, Rin1 Abl inh, Arr AP2 block, Beta2AR agonist)
Cc1ccccc1N(CC(=O)N1CCN(Cc2ccccc2)CC1)S(C)(=O)=O	UHRF1 binding 21 (no result: Arr AP2 block, Beta2AR agonist)
CCOc1ccc(CCNC(=O)c2oc3c(c2C)-c2[nH]ncc2CC3)cc1OCC	none
Cn1c(C(=O)OCC(=O)NCc2ccco2)cc2sccc21	ABHD5 PLIN5 PPI 23
N#Cc1c(N2CCOCC2)nc(-c2ccco2)c2c1CCCC2	ABHD5 PLIN5 PPI 23
Cn1c(=O)c2cc(S(=O)(=O)N3CCN(Cc4ccccc4)CC3)ccc2n(C)c1=O	none (no result: ABHD5 PLIN5 PPI, Rin1 Abl inh, Arr AP2 block, Beta2AR agonist)
CC(C)CNC(=O)OCc1cn(Cc2cc(F)ccc2F)nn1	none (no result: ABHD5 PLIN5 PPI, Rin1 Abl inh, Arr AP2 block, Beta2AR agonist)
COc1ccc(CN2CCNC(=O)C2CC(=O)N(C)CC2CCOCC2)cc1C (centres undefined)	UHRF1 binding 31
CC1=NN(c2ccccc2)C(=O)/C1=C/N(C)C	none
Cc1ccc(C(=O)NC(C)C2CC3CCC2C3)cc1 (centres undefined)	none
Cc1ccc2c(c1)C(CS(=O)(=O)NCc1ccccc1)NC2 (centres undefined)	none (no result: ABHD5 PLIN5 PPI, Rin1 Abl inh, Arr AP2 block, Beta2AR agonist)
CCc1ccc(N2C(=O)Cc3c2nc(N)c(C#N)c3N)cc1	none
COC(=O)CN1CCN(C(=O)c2nocc2C)CC1	none (no result: ABHD5 PLIN5 PPI, Rin1 Abl inh, Arr AP2 block, Beta2AR agonist)
O=C1/C(=C/c2ccco2)SC(=S)N1C1CCS(=O)(=O)C1 (centres undefined)	UHRF1 binding 32
CCOC(=O)[C@@]12CCCC3=C1N(CCC3)C(=O)[C@H]2CC(=O)NCc1ccc(C)o1	none (no result: ABHD5 PLIN5 PPI, Rin1 Abl inh, Arr AP2 block, Beta2AR agonist)
COC(=O)[C@]12C[C@H](CC(=O)NCc3cccc(C(F)(F)F)c3)C(=O)N(Cc3cccc4ccccc34)C1=C[C@H](COCc1ccccc1)O[C@@H]2C	none (no result: ABHD5 PLIN5 PPI, Rin1 Abl inh, Arr AP2 block, Beta2AR agonist)
Cc1cc(C(=O)CS(=O)(=O)c2ccc(F)cc2)cc(C)c1O	Arr AP2 block 67
O=C(c1ccccc1)N1CCN(C(=O)c2nn3c(C(F)(F)F)cc(-c4ccco4)nc3c2Br)CC1	ABHD5 PLIN5 PPI 22
COc1ccc(CN(C)C(=O)c2cc(S(=O)(=O)N3CCCCCC3)ccc2OC)cc1OC	none
O=C1c2ccccc2C(=O)C12OC2c1cccc2ccccc12 (centres undefined)	Rin1 Abl inh 13
CC(C)CC(=O)/C=C/n1c(=S)oc2ccccc21	Beta2AR agonist 49
COc1cccc(-c2ccc3c(c2)O[C@@H](CN(C)C(=O)C2CCOCC2)[C@H](C)CN([C@H](C)CO)S3(=O)=O)c1	UHRF1 binding 22 (no result: Arr AP2 block, Beta2AR agonist)
CC(C)(C)c1nnc(N/N=C/c2ccc(Br)cc2)n(N)c1=O	Beta2AR agonist 70
CCN1CCN(c2ccc(S(=O)(=O)N3CCCCC3)cc2NC(=O)CC(C)c2ccccc2)CC1 (centres undefined)	UHRF1 binding 52
Cc1cc(N2CCN(C(c3ccnc4ccccc34)c3nnnn3-c3c(C)cccc3C)CC2)c2ccccc2n1 (centres undefined)	UHRF1 binding 24 (no result: Rin1 Abl inh, Arr AP2 block, Beta2AR agonist)
Cc1ccc(/C=C2/SC(=S)N(C3CCCCC3)C2=O)o1	Arr AP2 block 62
C/C(=N\Nc1ccc(C(F)(F)F)cn1)c1ccncc1	UHRF1 binding 22
CCCCCCCCN1CN2Cc3cc(F)ccc3C2CS1(=O)=O (centres undefined)	none (no result: ABHD5 PLIN5 PPI, Rin1 Abl inh, Arr AP2 block, Beta2AR agonist)
Cc1ccc(OCC(=O)Nc2ccc(S(=O)(=O)N3CCN(C)CC3)cc2)cc1	UHRF1 binding 46
COCCCN(C(=O)c1cc(-c2ccco2)nc2ccccc12)c1c(N)n(Cc2ccccc2)c(=O)[nH]c1=O	UHRF1 binding 23
COCCSc1nnc(NC(=O)c2ccc3c(c2)OCO3)s1	UHRF1 binding 69
N=C1C(c2nc3ccccc3s2)=C(O)CN1NC(=O)c1ccccc1[N+](=O)[O-]	none
C[C@@H]1C=C(C(=O)NCc2ccccc2)O[C@H](OCc2ccc(CO)cc2)C1	UHRF1 binding 22
